Measured values as given in PubChem BioAssay AID2269 (The Scripps Research Institute Molecular Screening Center, 2010).
The source made the active and inactive calls. The rule behind the calls is not given here.

molecular target: Serine hydrolase RBBP9 (Homo sapiens) (UniProt O75884); test: inhibition of RBBP9 probe labeling – biochemical, gel-based ABPP, FP-rhodamine, powder samples, orthogonal assay, late-stage follow-up (AID 2269); details: recombinant RBBP9, gel-based ABPP, at 20 µM, hits give high values
Sequence (O75884 whole entry, looked up): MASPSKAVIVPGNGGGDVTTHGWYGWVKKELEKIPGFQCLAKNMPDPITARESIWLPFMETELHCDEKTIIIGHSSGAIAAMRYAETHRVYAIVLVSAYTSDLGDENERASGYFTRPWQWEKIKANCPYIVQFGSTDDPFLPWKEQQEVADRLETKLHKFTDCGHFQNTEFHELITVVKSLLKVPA
How it was run: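 Test system: recombinant RBBP9; also added: FP-rhodamine probe, 75 nM final; dosing: single compound concentration per test; schedule: compound preincubation with enzyme 30 min at 25 °C, probe labeling 45 min; detection: in-gel fluorescence after SDS-PAGE; evaluation: percent inhibition from integrated optical density of labeled bands; control set: DMSO vehicle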

| Compound | inhibition |
| --- | --- |
| NC(=NOC(=O)C1CCCCC1)c1cccc([N+](=O)[O-])c1 | 5% (inactive) |
| COc1ccc(C(=O)O/N=C2\C=C(C)C(=O)C=C2C)cc1 | 76% |
| COc1ccc(/C(N)=N/OC(=O)C23CC4CC(CC(C4)C2)C3)cc1OC | 28% (inactive) |
| N/C(Cc1cccs1)=N\OC(=O)C12CC3CC(CC(C3)C1)C2 | 6% (inactive) |
| COc1ccc(C(=O)ON=C2C=C(C)C(=O)C(C)=C2)cc1 | 93% |
| CC1=CC(=NOC(=O)/C=C/c2ccccc2)C=C(C)C1=O | 78% |
| CC(=NOC(=O)c1ccc(-c2ccccc2)cc1)c1cccs1 | 0% (inactive) |
| C/C(=N\OC(=O)N1CCCCC1)c1nccs1 | 0% (inactive) |
| CC(C)=NOC(=O)c1cn(-c2ccccc2)nc1-c1ccc(F)cc1 | 0% (inactive) |
| CC(=NOC(=O)c1ccc(S(=O)(=O)N2CCOCC2)cc1)c1cc2ccccc2o1 | 15% (inactive) |
| CC(=NOC(=O)c1cn(-c2ccccc2)nc1-c1ccc(Cl)cc1)c1ccccc1 | 10% (inactive) |
| CC(=O)ON=C(C)c1cc(C(C)(C)C)cc2c1CCC2(C)C | 0% (inactive) |
| COc1ccc(C(=O)ON=C2C(C)=CC(=O)C=C2C)cc1 | 48% (inactive) |
| N/C(Cc1ccc(Cl)cc1)=N\OC(=O)C1CCCCC1 | 0% (inactive) |
| CC(=NOC(=O)c1ccc(-c2cc(Cl)ccc2Cl)o1)c1ccccc1 | 0% (inactive) |
| NC(=O)C(=NOC(=O)c1ccccc1Cl)c1nc(-c2ccc(Br)cc2)cs1 | 0% (inactive) |
| CC(C)=NOC(=O)c1cn(-c2ccccc2)nc1-c1cccs1 | 0% (inactive) |
| NC(=O)C(=NOC(=O)c1ccccc1)c1nc(-c2ccc(Cl)cc2)cs1 | 57% |

Results, then the compound that gave them:

| inhibition | Compound |
| --- | --- |
| 78% | C/C(=N\OC(=O)c1ccc(Cl)cc1)c1nccs1 |
| 42% (inactive) | C#CCCC(=O)O/N=C(\C)c1nccs1 |
| 62% | C/C(=N\OC(=O)c1ccccc1)c1nccs1 |
| 14% (inactive) | C/C(=N\OC(=O)c1c(-c2c(F)cccc2Cl)noc1C)c1nccs1 |
| 64% | C/C(=N\OC(=O)c1ccccc1F)c1nccs1 |
| 66% | C/C(=N\OC(=O)c1ccc(I)cc1)c1nccs1 |
| 0% (inactive) | C/C(=N\OC(=O)c1ccccc1Cl)c1ccc(Br)cc1 |
| 42% (inactive) | C/C(=N\OC(=O)/C=C/c1ccccc1)c1nccs1 |
| 15% (inactive) | C/C(=N\OC(=O)c1ccc([N+](=O)[O-])cc1)c1nccs1 |
| 17% (inactive) | CC(=NOC(=O)c1c(-c2ccccc2Cl)noc1C)c1nccs1 |
| 60% | COc1ccc(C(=O)O/N=C(\C)c2nccs2)cc1 |
| 91% | C/C(=N\OC(=O)C1CCCCC1)c1nccs1 |
| 66% | C/C(=N\OC(=O)c1c(F)cccc1F)c1nccs1 |
| 0% (inactive) | CC(=O)O/N=C(\C)c1nccs1 |
| 46% (inactive) | C/C(=N\OC(=O)c1cccc(C(F)(F)F)c1)c1nccs1 |
| 63% | C/C(=N\OC(=O)c1cccc(Cl)c1)c1nccs1 |
| 0% (inactive) | C/C(=N\OC(=O)c1ccccc1O)c1cccs1 |
| 76% | C/C(=N\OC(=O)c1ccc(F)cc1)c1nccs1 |
| 4% (inactive) | C/C(=N\OC(=O)c1ccc(-c2ccccc2)cc1)c1nccs1 |
